Tests used:
Bos taurus [1] = species: Bos taurus; assay: Relative potency of compound to that of theophylline against phosphodiesterase from bovine heart
In short: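 Klee-method assay of commercial bovine heart phosphodiesterase with 1 μM cyclic-AMP; some inhibitors were dissolved in 95% ethanol (2.5% final). I50 came from V0/V versus concentration plots (V0/V = 2), using five concentrations and at least three repeats. Each value is expressed relative to the I50 of a theophylline control (= 1.0) run with or without ethanol to match.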

[2] = Inhibitory activity against phosphodiesterase using 1 uM cyclic-AMP as substrate in bovine heart; design: species or system Bos taurus; settings: read-out: I50
In short: (§1)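 Commercial bovine heart phosphodiesterase assayed by the Klee method with 1 μM cyclic-AMP substrate. Poorly soluble inhibitors were predissolved in 95% ethanol, giving 2.5% ethanol final. I50 was taken from a plot of V0/V against inhibitor concentration as the concentration where V0/V = 2. Five concentrations spanning 25–75% inhibition were used, and each I50 was repeated at least three times; ± standard error.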

Bos taurus [3] = species: Bos taurus; assay: Inhibition of bovine heart phosphodiesterase at 2000 uM using 1 uM cyclic-AMP
In short: (§2)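 Percent inhibition of commercial bovine heart phosphodiesterase at the single stated inhibitor concentration, measured by the Klee method with 1 μM cyclic-AMP substrate. Some compounds were dissolved in 95% ethanol, giving 2.5% final ethanol, before dilution with buffer.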

Bos taurus [4] = species: Bos taurus; assay: Inhibition of bovine heart phosphodiesterase at 1000 uM using 1 uM cyclic-AMP; in short: as §2
[5] = Inhibition of bovine heart phosphodiesterase using 1 uM cyclic-AMP (Insoluble); design: species or system Bos taurus; in short: as §1
[6] = Inhibition of bovine heart phosphodiesterase using 1 uM cyclic-AMP with ethanol; design: species or system Bos taurus; settings: read-out: I50
In short: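 Commercial bovine heart PDE, assayed by the Klee method with 1 μM cyclic-AMP substrate. Inhibitors were dissolved in 95% ethanol and diluted with buffer to 2.5% ethanol final. V0/V was plotted against inhibitor concentration, and I50 was taken where V0/V = 2. Five inhibitor concentrations spanning 25-75% inhibition were used, each I50 was run at least three times, and values are expressed relative to an ethanol-containing theophylline control (= 1.0) ± standard error.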

Bos taurus [7] = species: Bos taurus; assay: Inhibition of bovine heart phosphodiesterase at 3000 uM using 1 uM cyclic-AMP
In short: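 Commercial bovine heart cyclic-AMP phosphodiesterase assayed by the Klee method with 1 μM cyclic-AMP substrate. Poorly soluble compounds were dissolved in 95% ethanol (2.5% final) before dilution with buffer. Activity is read as percent inhibition at a single inhibitor concentration.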

Bos taurus [8] = species: Bos taurus; assay: Inhibition of bovine heart phosphodiesterase using 1 uM cyclic-AMP; in short: as §1
Bos taurus [9] = species: Bos taurus; assay: Inhibition of bovine heart phosphodiesterase at 1500 uM using 1 uM cyclic-AMP; in short: as §2

Row | SMILES | Relative potency (Bos taurus [1]) | IC50 [2] | also measured
1 | CC[N+]1=C2SC=NN2C(=O)C(C)C1=O (centres undefined) | 0.4 | 1160 µM | –
2 | O=C1CC(=O)[N+](CC2CC2)=C2SCCN12 | 0.1 | 2050 µM | –
3 | CCC1C(=O)N2C=CC=CC2=[N+](CC2CCCCC2)C1=O (centres undefined) | 2 | 210 µM | –
4 | COc1ccc(C[N+]2=C3SC=CN3C(=O)C(C)C2=O)cc1 (centres undefined) | 0.7 | 532 µM | –
5 | O=C1CC(=O)[N+](CC2CC2)=C2SC=CN12 | 0.6 | 495 µM | –
6 | CCC1C(=O)N2N=CN(C)C2=[N+](C)C1=O (centres undefined) | – | – | inhibition (Bos taurus [3]): < 30%
7 | CC[N+]1=C2SC=CN2C(=O)CC1=O | 0.3 | 988 µM | –
8 | CC1C(=O)N2N=CSC2=[N+](Cc2ccccc2)C1=O (centres undefined) | 2.2 | 191 µM | –
9 | CC1C(=O)N2C=CSC2=[N+](CC2CC2)C1=O (centres undefined) | 0.9 | 319 µM | –
10 | CCC1C(=O)N2C=CSC2=[N+](Cc2ccccc2Cl)C1=O (centres undefined) | 1.4 | 305 µM | –
11 | C[N+]1=C2SC=CN2C(=O)CC1=O | – | – | inhibition (Bos taurus [4]): < 40%
12 | CCC1C(=O)N=C2SC=NN2C1=O (centres undefined) | – | – | I50 [5]: Insoluble
13 | CCC1C(=O)N2C=CSC2=[N+](Cc2ccc3c(c2)OCO3)C1=O (centres undefined) | 1.6 | 261 µM | –
14 | CC1C(=O)N2N=CN(C)C2=[N+](C)C1=O (centres undefined) | – | – | inhibition (Bos taurus [3]): < 30%
15 | CCC1C(=O)N=C2N=CC=CN2C1=O (centres undefined) | – | – | inhibition (Bos taurus [3]): 22%
16 | C[N+]1=C2SC=NN2C(=O)CC1=O | 0.4 | 1100 µM | –
17 | CC[N+]1=C2SC=NN2C(=O)CC1=O | 0.5 | 774 µM | –
18 | CCCC1C(=O)N2N=CN(C)C2=[N+](C)C1=O (centres undefined) | 0.2 | 1710 µM | –
19 | CC1C(=O)N(C)C2SC=CN2C1=O (centres undefined) | – | – | inhibition (Bos taurus [4]): < 40%

Row | SMILES | Relative potency (Bos taurus [1]) | IC50 [2] | also measured
20 | O=C1CC(=O)[N+](c2ccccc2)=C2SC=CN12 | – | – | inhibition (Bos taurus [4]): < 40%
21 | CC1C(=O)N2C=CSC2=[N+](c2ccccc2)C1=O (centres undefined) | – | – | inhibition (Bos taurus [4]): < 40%
22 | CC[N+]1=C2SC=NN2C(=O)C(Cc2ccccc2)C1=O (centres undefined) | 7.9 | 52 µM | –
23 | CCC1C(=O)N2C=CSC2=[N+](c2ccccc2)C1=O (centres undefined) | – | – | inhibition (Bos taurus [4]): < 40%
24 | CCC1C(=O)N(C)C2SC=CN2C1=O (centres undefined) | – | – | inhibition (Bos taurus [4]): < 40%
25 | Cn1c(=O)c2nc[nH]c2n(C)c1=O [THEOPHYLLINE] | – | 286 µM | IC50 [6]: 412 µM
26 | CC[N+]1=C2N(C)C=CN2C(=O)C(C)C1=O (centres undefined) | – | – | inhibition (Bos taurus [7]): < 30%
27 | CCC1C(=O)N=C2SC=CN2C1=O (centres undefined) | – | – | I50 [5]: Insoluble
28 | CN1C=NN2C(=O)CC(=O)[N+](C)=C12 | – | – | inhibition (Bos taurus [3]): < 30%
29 | CC1C(=O)N2CCSC2=[N+](CC2CC2)C1=O (centres undefined) | 0.2 | 1260 µM | –
30 | CCC1C(=O)N2C=CN(C)C2=[N+](CC)C1=O (centres undefined) | – | – | inhibition (Bos taurus [7]): < 30%
31 | Cn1c(=O)c2[nH]cnc2n(C)c1=O | 1 | – | –
32 | CCC1C(=O)N2CCSC2=[N+](CC)C1=O (centres undefined) | – | – | inhibition (Bos taurus [8]): 38%
33 | CCC1C(=O)N2C=CSC2=[N+](Cc2cc(OC)cc(OC)c2)C1=O (centres undefined) | 1.3 | 323 µM | –
34 | CCC1C(=O)N2CCSC2=[N+](CC2CC2)C1=O (centres undefined) | 0.2 | 1390 µM | –
35 | CCC1C(=O)N2C=CSC2=[N+](Cc2ccc(-c3ccccc3)cc2)C1=O (centres undefined) | 31.7 | 13 µM | –
36 | O=C1CC(=O)[n+]2ccsc2N1Cc1cccc(Cl)c1 | 1.3 | 308 µM | –
37 | CC[N+]1=C2SC=CN2C(=O)C(Cc2ccccc2)C1=O (centres undefined) | 2.5 | 168 µM | –
38 | CCC1C(=O)N2CCSC2=[N+](CC(C)C)C1=O (centres undefined) | – | – | inhibition (Bos taurus [9]): 39%

Now from value to compound, other results behind:

Row | Relative potency (Bos taurus [1]) | IC50 [2] | SMILES | also measured
39 | 0.7 | 555 µM | CCC1C(=O)N2N=CSC2=[N+](CC)C1=O (centres undefined) | –
40 | 3.2 | 127 µM | CCC1C(=O)N2C=Cc3ccccc3C2=[N+](CC)C1=O (centres undefined) | –
41 | 0.3 | 858 µM | CCC1C(=O)N(CC)c2scc[n+]2C1=O (centres undefined) | –
42 | 0.2 | 1670 µM | CCC1C(=O)N2C=CC=NC2=[N+](C)C1=O (centres undefined) | –
43 | 0.7 | 396 µM | CCC1C(=O)N2C=CSC2=[N+](CC2CC2)C1=O (centres undefined) | –
44 | 2.2 | 191 µM | CCC1C(=O)N2C=CSC2=[N+](Cc2ccc(Cl)cc2)C1=O (centres undefined) | –
45 | 0.3 | 951 µM | CC[N+]1=C2SC=CN2C(=O)C(C)C1=O (centres undefined) | –
46 | 2 | 208 µM | CCC1C(=O)N2C=CSC2=[N+](Cc2cccc(Cl)c2)C1=O (centres undefined) | –
47 | 0.6 | 498 µM | CCC1C(=O)N2C=CSC2=[N+](CC(C)C)C1=O (centres undefined) | –
48 | 0.9 | 430 µM | CCC1C(=O)N2C=CSC2=[N+](Cc2ccccc2)C1=O (centres undefined) | –

From ChEMBL document CHEMBL1121738, “Mesoionic purinone analogues as inhibitors of cyclic-AMP phosphodiesterase: a comparison of several ring systems” (J Med Chem, 1981)
